Columns and labels:
[1] = nitrofuran metabolite; cited from earlier work
T. congolense IL3000 [2] = assay: In vitro trypanocidal activity, bloodstream forms, CellTiter-Glo; assay type: cell-based, Trypanosoma congolense
T. evansi Tansui = assay: as above; assay type: cell-based, Trypanosoma evansi
T. b. brucei GUTat3.1 = assay: as above; assay type: cell-based, Trypanosoma brucei brucei
T. congolense IL3000 [3] = details: T. congolense IL3000 infected mice, cited from earlier work
T. equiperdum IVM-t1 = assay: In vitro trypanocidal activity, bloodstream forms, CellTiter-Glo; assay type: cell-based, Trypanosoma equiperdum
[4] = In vitro cytotoxicity, Cell Counting Kit-8; assay type: cell-based; details: bovine, MDBK cells (Madin–Darby bovine kidney)
How it was run: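 MDBK cells (1 × 10^4 cells/mL) incubated at 37°C for 72 h with test compound in […] twofold serial dilutions, 100 down to 0.39 μg/mL. Cell Counting Kit-8 added; OD450 read before and after a further 4 h incubation. Done in three replicates. CC50 from nonlinear regression curve fit, reported as mean ± SD.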

T. b. gambiense IL1922 = assay: In vitro trypanocidal activity, bloodstream forms, CellTiter-Glo; assay type: cell-based, Trypanosoma brucei gambiense
T. b. rhodesiense IL1501 = assay: as above; assay type: cell-based, Trypanosoma brucei rhodesiense

Structure (SMILES) | metabolite present in edible pig tissues [1] [µg/kg] | Selectivity index (SI) (T. congolense IL3000 [2]; CC50 of MDBK/IC50 of Tc IL3000) | IC50 (T. congolense IL3000 [2]; Trypanosoma congolense, 72 h, read-out: trypanocidal activity IC50 ± SD) [nM] | Selectivity index (SI) (T. evansi Tansui; CC50 of MDBK/IC50 of Tev Tansui) | IC50 (T. evansi Tansui; Trypanosoma evansi, 72 h, read-out: trypanocidal activity IC50 ± SD) [nM] | Selectivity index (SI) (T. b. brucei GUTat3.1; CC50 of MDBK/IC50 of Tbb GuTat3.1) | IC50 (T. b. brucei GUTat3.1; Trypanosoma brucei, 72 h, read-out: trypanocidal activity IC50 ± SD) [nM] | minimum effective dose (T. congolense IL3000 [3]) [mg/kg] | survival and cure (T. congolense IL3000 [3]; dose ≥30 mg/kg) [%] | Selectivity index (SI) (T. equiperdum IVM-t1; CC50 of MDBK/IC50 of Teq IVM-t1) | IC50 (T. equiperdum IVM-t1; Trypanosoma equiperdum, 72 h, read-out: trypanocidal activity IC50 ± SD) [nM] | CC50 at 72 h [4] [nM] | Selectivity index (SI) (T. b. gambiense IL1922; CC50 of MDBK/IC50 of Tbg IL1922) | IC50 (T. b. gambiense IL1922; Trypanosoma brucei, GAMBIENSE, 72 h, read-out: trypanocidal activity IC50 ± SD) [nM] | Selectivity index (SI) (T. b. rhodesiense IL1501; CC50 of MDBK/IC50 of Tbr IL1501) | IC50 (T. b. rhodesiense IL1501; Trypanosoma brucei, RHODESIENSE, 72 h, read-out: trypanocidal activity IC50 ± SD) [nM]
NN1CC(=O)NC1=O [1-aminihydantoin, 1-aminohydantoin] | 3 to 8 |  |  |  |  |  |  |  |  |  |  |  |  |  |  | 
O=C1CN(/N=C/c2ccc([N+](=O)[O-])o2)C(=O)N1 [Nitrofurantoin, nitrofurantoin] |  | 174 | 420 ± 50 | 44 | 1670 ± 70 | 48 | 1510 ± 30 | 30 | 100 | 50 | 1450 ± 30 | 73000 ± 36200 | 39 | 1850 ± 230 | 43 | 1690 ± 200

Source: article PMC10652724 (ACS Omega, 2023)
